Experimental data reported in publication PMC3582904 (International Journal of Oncology, 2012).
Read-outs that look alike come from different tables or passages of the source. Marks after values point to notes of the source that are not given here.

Key:
[1] = patients with advanced non-small cell lung, breast, colon, and pancreatic cancers; diarrhea, nausea, asthenia, rash, anorexia; cited from earlier work
[2] = system: EHMES-10 cells; assay: WST-1 cell proliferation assay, EHMES-10; type: cell-based, human; conditions: read-out: IC50 against EHMES-10 cells, 72 h
In short: (§1)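 Cells at 1×10^4 per well in RPMI-1640/10% FBS were exposed for 72 h to test compound at 20 to 200 μM, with DMSO final 1.0%. Vehicle controls received matching DMSO. WST-1 reagent was then added, and absorbance was read at 450 nm against a 690 nm reference. IC50 was taken from the dose-response; means ± SD.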

[3] = system: MSTO211H cells; assay: WST-1 cell proliferation assay, MSTO211H; type: cell-based, human; conditions: read-out: IC50 against MSTO211H cells, 72 h
In short: as §1

[4] = system: EHMES-10 cells; assay: Cell cycle analysis; type: cell-based, human; conditions: 24 h; for percentage of cells in sub-G1 phase compared to control: EHMES-10, 80 μM each agent; for G1-phase population compared to control: EHMES-10, 80 μM, P<0.05
In short: (§2)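 Cells grown in RPMI-1640 with 10% FBS at 37°C and 5% CO2 were exposed to 80 μM MEK inhibitor, 80 μM PI3K inhibitor or both for 24 h (DMSO final 1.0%). They were then trypsinized, and nuclei were stained with propidium iodide (CycleTest Plus kit). Phase profiles came from FACScan flow cytometry. Three independent runs; means ± SD, ANOVA with Dunnett's test.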

[5] = system: MSTO211H cells; assay: Cell cycle analysis; type: cell-based, human; conditions: 24 h; for percentage of cells in sub-G1 phase compared to control: 80 μM each agent; for G1-phase population compared to control: 80 μM, P<0.05
In short: as §2

[6] = system: EHMES-10 cells; assay: DNA fragmentation assay; type: cell-based, human; conditions: EHMES-10, single agent, 24 h, dose-dependent
In short: (§3)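 Apoptosis was scored after 24 h exposure to either MEK or PI3K inhibitor or their combination, in RPMI-1640/10% FBS with DMSO final 1.0%. Cytoplasmic histone-associated DNA fragments were quantified with the Cell Death Detection ELISA kit. Means ± SD, ANOVA with Dunnett's test.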

[7] = system: MSTO211H cells; assay: DNA fragmentation assay; type: cell-based, human; conditions: single agent, 24 h, dose-dependent
In short: as §3

[8] = system: EHMES-10 cells; assay: Western blot analysis of cultured EHMES-10 cells; type: cell-based, human; conditions: EHMES-10, 80 μM, 24 h
In short: (§4)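 Cultured cells received 80 μM MEK inhibitor and/or 80 μM PI3K inhibitor for 24 h. Lysates were cleared at 15,000 × g, 15 min, 4°C, resolved on 7.5–15% gels, transferred to nitrocellulose and immunoblotted; three independent experiments.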

[9] = system: MSTO211H cells; assay: Western blot analysis of cultured MSTO211H cells; type: cell-based, human; conditions: 80 μM, 24 h
In short: as §4

[10] = system: EHMES-10 cells; assay: Orthotopic implantation model, EHMES-10 cells in SCID mice; type: in vivo; conditions: for survival time compared to control group: P<0.01; for Pleural effusion Incidence / Thoracic tumor Incidence: day 30; for Pleural effusion Volume / Thoracic tumor Weight: day 30, median (range)
In short: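 Male SCID mice aged 6–8 weeks received 3×10^6 EHMES-10 cells in PBS into the thoracic cavity. On day 7 they were randomized, […], to vehicle (40% DMSO in PBS), MEK inhibitor (20, 30, 40 mg/kg), PI3K inhibitor (12.5, 25, 50 mg/kg) or 30 + 25 mg/kg combined, given i.p. twice weekly. Mice were killed on day 30; tumor weighed, effusion volume measured. Medians (ranges), Mann-Whitney; survival by Kaplan-Meier/log-rank.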

[11] = Side effects in EHMES-10 cell-bearing SCID mice; type: in vivo; conditions: day 30, median (range)
[12] = system: EHMES-10 cells; type: in vivo, SCID mice; conditions: thoracic tumors, day 30; for expression of p27kip1 and 89 kDa cleaved PARP (western blot of tumors): 30 mg/kg U0126, 25 mg/kg LY294002 or combination
In short: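 Thoracic tumors were excised on day 30 from SCID mice given i.p. test compounds twice weekly in 40% DMSO/PBS. Paraffin sections were immunostained for phospho-ERK1/2, phospho-Akt and p27kip1 (Envision method, Fuchsin+ chromogen). Tumor homogenates were lysed in Tris/NaCl/Triton/NaF/Na3VO4 buffer, cleared at 15,000 × g, separated on 7.5–15% gels and immunoblotted.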

[13] = cited from earlier work
[14] = 30 mg/kg U0126, alone or with 25 mg/kg LY294002
[15] = 25 mg/kg LY294002, alone or with 30 mg/kg U0126

O=C(NOCC1CC1)c1ccc(F)c(F)c1Nc1ccc(I)cc1Cl [CI-1040]
toxicities in patients [1]: mild or moderate toxicities

N#CC(=C(/N)Sc1ccccc1N)/C(C#N)=C(/N)Sc1ccccc1N [U0126]
IC50 ([2]; WST-1 assay): 66.8 µM
IC50 ([3]; WST-1 assay): 39 µM
percentage of cells in sub-G1 phase compared to control [4]: significantly increased
G1-phase population compared to control [4]: significantly increased
percentage of cells in sub-G1 phase compared to control [5]: significantly increased
G1-phase population compared to control [5]: significantly increased
apoptosis by DNA fragmentation analysis [6]: induced apoptosis
apoptosis by DNA fragmentation analysis [7]: induced apoptosis
HIF1α and VEGF expression [8]: decreased
cyclin D1 expression [8]: decrease
level of 89 kDa cleaved PARP [8]: increased
levels of phospho-Bad and procaspase 3 [8]: decreased
phosphorylation of ERK1/2 and p90RSK [8]: blocked
cyclin D1 expression [9]: decrease
level of 89 kDa cleaved PARP [9]: increased
levels of phospho-Bad and procaspase 3 [9]: decreased
survival time compared to control group ([10]; 30 mg/kg i.p. twice a week): significantly prolonged
Pleural effusion Incidence ([10]; 30 mg/kg i.p. twice/week): 1/5
Thoracic tumor Incidence ([10]; 30 mg/kg i.p. twice/week): 4/5
Pleural effusion Volume ([10]; 30 mg/kg i.p. twice/week): 0 (0–100)^a μl
Thoracic tumor Weight ([10]; 30 mg/kg i.p. twice/week): 31.3 (0–59.2)^a mg
survival time compared to control group ([10]; 40 mg/kg i.p. twice a week): significantly prolonged
Pleural effusion Incidence ([10]; 40 mg/kg i.p. twice/week): 0/5
Thoracic tumor Incidence ([10]; 40 mg/kg i.p. twice/week): 3/5
Pleural effusion Volume ([10]; 40 mg/kg i.p. twice/week): 0 (−)^a μl
Thoracic tumor Weight ([10]; 40 mg/kg i.p. twice/week): 14.6 (0–191.3)^a mg
ALT ([11]; 30 mg/kg i.p. twice/week): 30 (20–60) IU/l
AST ([11]; 30 mg/kg i.p. twice/week): 48 (44–64) IU/l
BUN ([11]; 30 mg/kg i.p. twice/week): 22.2 (15.4–24.0) mg/dl
Cre ([11]; 30 mg/kg i.p. twice/week): 0.10 (0.08–0.15) mg/dl
TP (serum total protein) ([11]; 30 mg/kg i.p. twice/week): 4.3 (4.0–5.0) g/dl
Weight (body weight) ([11]; 30 mg/kg i.p. twice/week): 24.1 (23.5–27.2) g
ALT ([11]; 40 mg/kg i.p. twice/week): 45 (31–80) IU/l
AST ([11]; 40 mg/kg i.p. twice/week): 75 (53–111) IU/l
BUN ([11]; 40 mg/kg i.p. twice/week): 19.1 (15.3–22.1) mg/dl
Cre ([11]; 40 mg/kg i.p. twice/week): 0.07 (0.05–0.12)^a mg/dl
TP (serum total protein) ([11]; 40 mg/kg i.p. twice/week): 5.0 (4.4–6.6) g/dl
Weight (body weight) ([11]; 40 mg/kg i.p. twice/week): 24.9 (23.3–25.9) g
expression of p27kip1 and 89 kDa cleaved PARP (western blot of tumors) [12]: increased
ERK1/2 phosphorylation (western blot of tumors) [12, 14]: inhibited
phospho-ERK1/2-positive tumor cells (immunohistochemistry) [12, 14]: reduced

O=c1cc(N2CCOCC2)oc2c(-c3ccccc3)cccc12 [LY294002]
IC50 ([2]; Homo sapiens): 20.7 µM
IC50 ([3]; Homo sapiens, MSTO-211H): 29.9 µM
percentage of cells in sub-G1 phase compared to control [4]: significantly increased
G1-phase population compared to control [4]: significantly increased
percentage of cells in sub-G1 phase compared to control [5]: significantly increased
G1-phase population compared to control [5]: significantly increased
apoptosis by DNA fragmentation analysis [6]: induced apoptosis
apoptosis by DNA fragmentation analysis [7]: induced apoptosis
HIF1α and VEGF expression [8]: inhibited
cyclin D1 expression [8]: decrease
level of 89 kDa cleaved PARP [8]: increased
levels of phospho-Bad and procaspase 3 [8]: decreased
phosphorylation of Akt, p70S6K, S6 and GSK3β [8]: suppressed
level of 89 kDa cleaved PARP [9]: increased
levels of phospho-Bad and procaspase 3 [9]: decreased
Pleural effusion Incidence ([10]; 25 mg/kg i.p. twice/week): 1/5
Thoracic tumor Incidence ([10]; 25 mg/kg i.p. twice/week): 3/5
Pleural effusion Volume ([10]; 25 mg/kg i.p. twice/week): 0 (0–10)^a μl
Thoracic tumor Weight ([10]; 25 mg/kg i.p. twice/week): 69.1 (0–481.6)^a mg
survival time compared to control group ([10]; 50 mg/kg i.p. twice a week): significantly prolonged
Pleural effusion Incidence ([10]; 50 mg/kg i.p. twice/week): 0/5
Thoracic tumor Incidence ([10]; 50 mg/kg i.p. twice/week): 2/5
Pleural effusion Volume ([10]; 50 mg/kg i.p. twice/week): 0 (−)^a μl
Thoracic tumor Weight ([10]; 50 mg/kg i.p. twice/week): 0 (0–41)^a mg
ALT ([11]; 25 mg/kg i.p. twice/week): 19 (15–72) IU/l
AST ([11]; 25 mg/kg i.p. twice/week): 46 (37–117) IU/l
BUN ([11]; 25 mg/kg i.p. twice/week): 20.2 (17.9–23.0) mg/dl
Cre ([11]; 25 mg/kg i.p. twice/week): 0.11 (0.06–0.20) mg/dl
TP (serum total protein) ([11]; 25 mg/kg i.p. twice/week): 4.3 (3.9–5.6) g/dl
Weight (body weight) ([11]; 25 mg/kg i.p. twice/week): 25.4 (24.4–26.3) g
ALT ([11]; 50 mg/kg i.p. twice/week): 25 (16–42) IU/l
AST ([11]; 50 mg/kg i.p. twice/week): 51 (46–92) IU/l
BUN ([11]; 50 mg/kg i.p. twice/week): 21.0 (16.4–23.2) mg/dl
Cre ([11]; 50 mg/kg i.p. twice/week): 0.09 (0.07–0.12)^a mg/dl
TP (serum total protein) ([11]; 50 mg/kg i.p. twice/week): 4.4 (3.9–5.6) g/dl
Weight (body weight) ([11]; 50 mg/kg i.p. twice/week): 24.4 (22.7–26.3) g
Akt phosphorylation (western blot of tumors) [12, 15]: inhibited
phospho-Akt-positive tumor cells (immunohistochemistry) [12, 15]: reduced
expression of p27kip1 and 89 kDa cleaved PARP (western blot of tumors) [12]: increased
side effects ([13]; administration reduced to three days per week): side effects were not shown
side effects ([13]; daily intraperitoneal 100 mg/kg, mice with ovarian cancer): body weight loss and dry skin
